Published values collected from several papers.
NUDT1: Oxidized purine nucleoside triphosphate hydrolase (NUDT1, Homo sapiens, UniProt P36639)
HDAC4: Histone deacetylase 4 (HDAC4, Homo sapiens, UniProt P56524)
PI4KB: Phosphatidylinositol 4-kinase beta (PI4KB, Homo sapiens, UniProt Q9UBF8)
cah: cah (Neisseria gonorrhoeae, UniProt Q50940)
SPHK2: Sphingosine kinase 2 (SPHK2, Homo sapiens, UniProt Q9NRA0)

The Kd of Cc1ccc(C(=O)Nc2ccc(Oc3cc4cnn(C)c4cc3-c3cn[nH]c3)c(F)c2)c(=O)n1-c1ccc(F)cc1 is reported as 0.62 µM (Platelet-derived growth factor receptor alpha (PDGFRA, Homo sapiens, UniProt P16234); binding, competition with immobilised ligand).
For CC[C@H](NC(=O)[C@H](CS(=O)(=O)CC1CC1)N[C@@H](c1ccc(F)cc1)C(F)(F)F)C(=O)C(=O)NC1CC1, the Ki was 0.00077 µM (Cathepsin S (Rattus norvegicus, UniProt Q02765); enzyme activity, inhibitor).
CCCN1CCN(c2ccc(-c3cncc(Cl)c3N3CCC4(CCNC4=O)CC3)cc2)CC1 has a Kd of 2.33 µM (NUDT1; cell-free assay; lysate).
With NS(=O)(=O)c1cc(C2(O)CSC3=NCCN32)ccc1Cl (centres unmarked) the Kd was 0.04 µM (Carbonic anhydrase 4 (CA4, Homo sapiens, UniProt P22748); thermal stability, DSF; pH 7).
CCCN(CCCCOCCOCCOCCOCC(=O)N[C@H](C(=O)N1C[C@H](O)C[C@H]1C(=O)NCc1ccc(-c2scnc2C)cc1)C(C)(C)C)C[C@@H](C)NC(=O)c1ccc(-c2noc(C(F)(F)F)n2)cc1 gave a DC50 of 0.004 µM (HDAC4; protein level, degrader).
The AC50 of O=C(Nc1ccc(CN2CCOCC2)c(C(F)(F)F)c1)c1ccc(C#Cc2cccc3cnccc23)cn1 is reported as 5.5 µM (NUDT1; enzyme activity, activator).
CCC(=O)N1CCC(C(=O)N(C)CC(=O)N2CCN(c3nc(-c4cnc(N)nc4C(F)F)nc(N4CCOCC4)n3)CC2)CC1 gave a Kd of > 30 µM (PI4KB; binding, competition with immobilised ligand).
For N[C@@H](CCC(=O)O)C(=O)O, the EC50 was 260 µM (Metabotropic glutamate receptor 7 (Grm7, Rattus norvegicus, UniProt P35400); ion flux, agonist).
The EC50 of CC(=O)c1cc([N+](=O)[O-])c(Sc2cccc(Cl)c2Cl)s1 is reported as > 50 µM (Cathepsin K (CTSK, Homo sapiens, UniProt P43235); enzyme activity, inhibitor).
With C=CC(=O)N1CCC(C(=O)NCC(=O)N2CCN(c3nc(-c4cnc(N)nc4C(F)F)nc(N4CCOCC4)n3)CC2)CC1 the Kd was > 30 µM (PI4KB; binding, competition with immobilised ligand).
NS(=O)(=O)c1nnc(NC(=O)C2CC2)s1 has a Ki of 0.0152 µM (cah; enzyme activity, inhibitor).
For Cc1cnc(-c2ccc(-c3ccc(NC(=O)Nc4c(F)cc(F)cc4F)cc3F)c3c2C(=O)NC3)[nH]1, the Kd was 0.0022 µM (Tyrosine-protein kinase Blk (BLK, Homo sapiens, UniProt P51451); binding, competition with immobilised ligand).
N=C(N)N1CCC[C@H]1c1nc(-c2ccc(CCC3CCCCC3)c(C(F)(F)F)c2)no1 gave a Ki of 0.09 µM (SPHK2; enzyme activity, inhibitor).
Nc1nnc(S(N)(=O)=O)s1 gave a Ki of 0.0732 µM (cah; enzyme activity, inhibitor).
With CCCc1ccc(CCc2ccc(-c3noc([C@@H]4CCCN4C(=N)N)n3)cc2C(F)(F)F)cc1 the Ki was 0.132 µM (SPHK2; enzyme activity, inhibitor).
With NS(=O)(=O)c1nnc(NC(=O)CC2CC2)s1 the Ki was 0.0293 µM (cah; enzyme activity, inhibitor).
For C=CC(=O)N1CCC(C(=O)N(C)CC(=O)N2CCN(c3nc(-c4cnc(N)nc4C(F)F)nc(N4CCOCC4)n3)CC2)CC1, the Kd was > 30 µM (PI4KB; binding, competition with immobilised ligand).
FC(F)(F)c1ccc(C(c2c[nH]c3ccccc23)c2c[nH]c3ccccc23)cc1 has a Kd of 3 µM (Nuclear receptor subfamily 4immunitygroup A member 1 (NR4A1, Homo sapiens, UniProt P22736); binding, SPR).
With CCCN(CCCCOCCOCCOCCOCCOCC(=O)N[C@@H](C(=O)N1C[C@@H](O)C[C@@H]1C(=O)NCc1ccc(-c2scnc2C)cc1)C(C)(C)C)C[C@@H](C)NC(=O)c1ccc(-c2noc(C(F)(F)F)n2)cc1 the DC50 was > 10 µM (HDAC4; protein level, degrader).
The Ki of CCCC[C@H](NC(=O)[C@H](C)c1c(C)[nH]c2ccc(O)cc12)c1ncc(-c2cc3ccccc3nc2OC)[nH]1 is reported as 3.94 µM (Alpha-1B adrenergic receptor (Adra1b, Rattus norvegicus, UniProt P15823); cell-free assay).
For Cc1ncsc1-c1ccc(CNC(=O)[C@@H]2C[C@@H](O)CN2C(=O)[C@@H](NC(=O)COCCOCCOCC(F)(F)c2cnc(-c3ccc(C(C(=O)NO)c4ccccc4F)cc3)nc2)C(C)(C)C)cc1 (mixture of isomers), the DC50 was 0.028 µM (HDAC4; protein level, degrader).
With NS(=O)(=O)c1nnc(NC(=O)C2CCCC2)s1 the Ki was 0.0141 µM (cah; enzyme activity, inhibitor).
For CCOC(=O)[C@](CC)(CCCS(=O)(=O)CCOCCOCCNC(=O)OC(C)(C)C)NC(=O)c1ccc(C2CC2)c(Cc2ccc(F)cc2)n1, the Ki was 0.1 µM (Cannabinoid receptor 2 (Cnr2, Mus musculus, UniProt P47936); ligand displacement, radioligand; cell membranes).
